Results taken from ChEMBL document CHEMBL5724801, “EUbOPEN Chemogenomics Library - Multiplex” (2024).
“And” between values parts separate entries of the source, which are not always exact repeats. Equal entries are not always repeated.

Test system: Fibroblast
Assay: Multiplex assay against human fibroblast
Format: toxicity, cell-based
In short: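 Live cells carried four stains from seeding: Hoechst33342, BioTracker Green Microtubule Cytoskeleton Dye, MitoTracker Red and Annexin V Alexa Fluor 680. They were imaged on a CQ1 microscope at 37°C and 5% CO2 after compound addition. Using CellPathfinder machine-learning gating, cells were split into Hoechst high-intensity objects or normal cells, normal cells into healthy, pyknosed or fragmented nuclei, and pyknosed cells into mitotic or apoptotic; tubulin, mitochondrial-mass and membrane-permeability phenotypes are per cents of healthy-nucleus cells.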

[1] = 12 h, 1 µM, compound concentration 1 uM
[2] = 12 h, 10 µM, compound concentration 10 uM
[3] = 24 h, 1 µM, compound concentration 1 uM
[4] = 24 h, 10 µM, compound concentration 10 uM
[5] = 48 h, 1 µM, compound concentration 1 uM
[6] = 48 h, 10 µM, compound concentration 10 uM

For `N[C@@]1(C(=O)O)CO[C@H]2[C@H](C(=O)O)[C@H]21` [LY-379268], the “Population Apoptotic (%)” value [1] was 22% and 44%, the “Population Fragmented Nuclei (%)” value [1] was 17% and 33% and the “Population Healthy Nuclei (%)” value [1] was 70% and 43%. For the same compound, the “Population Hoechst High Intensity Objects (%)” value [1] was 1% and 10%, the “Population Membrane Permeable-Phenotype (%)” value [1] was 0% and 5% and the “Population Mitochondria Different-Phenotype (%)” value [1] was 2% and 1%. The “Population Mitotic Cells (%)” value [1] was 77% and 55%, the “Population Normal (%)” value [1] was 98% and 89% and the “Population Pyknosed Nuclei (%)” value [1] was 11% and 22%. The “Population Tubulin-Different-Phenotype (%)” value [1] was 25% and 45%, the “Total Cell Count” value [1] was 156 and 145 and the “Population Apoptotic (%)” value [2] was 29% and 21%. The “Population Fragmented Nuclei (%)” value [2] was 15%, the “Population Healthy Nuclei (%)” value [2] was 69% and 51% and the “Population Hoechst High Intensity Objects (%)” value [2] was 3%. The “Population Membrane Permeable-Phenotype (%)” value [2] was 0% and 4%, the “Population Mitochondria Different-Phenotype (%)” value [2] was 3% and 1% and the “Population Mitotic Cells (%)” value [2] was 70% and 78%. For the same compound, the “Population Normal (%)” value [2] was 96%, the “Population Pyknosed Nuclei (%)” value [2] was 14% and 33% and the “Population Tubulin-Different-Phenotype (%)” value [2] was 19% and 47%. The “Total Cell Count” value [2] was 187 and 128, the “Population Apoptotic (%)” value [3] was 36% and 47% and the “Population Fragmented Nuclei (%)” value [3] was 16% and 40%. The “Population Healthy Nuclei (%)” value [3] was 70% and 41%, the “Population Hoechst High Intensity Objects (%)” value [3] was 0% and 10% and the “Population Membrane Permeable-Phenotype (%)” value [3] was 0% and 4%. For the same compound, the “Population Mitochondria Different-Phenotype (%)” value [3] was 5% and 10%, the “Population Mitotic Cells (%)” value [3] was 63% and 52% and the “Population Normal (%)” value [3] was 99% and 89%. For the same compound, the “Population Pyknosed Nuclei (%)” value [3] was 12% and 18%, the “Population Tubulin-Different-Phenotype (%)” value [3] was 23% and 60% and the “Total Cell Count” value [3] was 152 and 125. For the same compound, the “Population Apoptotic (%)” value [4] was 66% and 22%, the “Population Fragmented Nuclei (%)” value [4] was 14% and 17% and the “Population Healthy Nuclei (%)” value [4] was 75% and 53%. For the same compound, the “Population Hoechst High Intensity Objects (%)” value [4] was 5% and 6%, the “Population Membrane Permeable-Phenotype (%)” value [4] was 0% and 2% and the “Population Mitochondria Different-Phenotype (%)” value [4] was 3% and 0%. The “Population Mitotic Cells (%)” value [4] was 33% and 77%, the “Population Normal (%)” value [4] was 94% and 93% and the “Population Pyknosed Nuclei (%)” value [4] was 10% and 28%. For the same compound, the “Population Tubulin-Different-Phenotype (%)” value [4] was 19% and 44%, the “Total Cell Count” value [4] was 189 and 133 and the “Population Apoptotic (%)” value [5] was 76% and 50%. The “Population Fragmented Nuclei (%)” value [5] was 22% and 33%, the “Population Healthy Nuclei (%)” value [5] was 68% and 55% and the “Population Hoechst High Intensity Objects (%)” value [5] was 3% and 11%. For the same compound, the “Population Membrane Permeable-Phenotype (%)” value [5] was 0% and 4%, the “Population Mitochondria Different-Phenotype (%)” value [5] was 5% and 7% and the “Population Mitotic Cells (%)” value [5] was 23% and 50%. For the same compound, the “Population Normal (%)” value [5] was 96% and 88%, the “Population Pyknosed Nuclei (%)” value [5] was 8% and 11% and the “Population Tubulin-Different-Phenotype (%)” value [5] was 26% and 59%. The “Total Cell Count” value [5] was 156 and 136, the “Population Apoptotic (%)” value [6] was 62% and 42% and the “Population Fragmented Nuclei (%)” value [6] was 14% and 27%. The “Population Healthy Nuclei (%)” value [6] was 72% and 56%, the “Population Hoechst High Intensity Objects (%)” value [6] was 1% and 7% and the “Population Membrane Permeable-Phenotype (%)” value [6] was 0% and 10%. For the same compound, the “Population Mitochondria Different-Phenotype (%)” value [6] was 0% and 5%, the “Population Mitotic Cells (%)” value [6] was 37% and 57% and the “Population Normal (%)” value [6] was 98% and 92%. The “Population Pyknosed Nuclei (%)” value [6] was 13% and 16%, the “Population Tubulin-Different-Phenotype (%)” value [6] was 19% and 47% and the “Total Cell Count” value [6] was 179 and 140.
With `CNc1nc(NCc2ncccn2)c2c(-c3ccc4ncccc4c3)c[nH]c2n1` the “Population Fragmented Nuclei (%)” value [1] was 13.9% and 7.14%, the “Population Healthy Nuclei (%)” value [1] was 54.01% and 75.6% and the “Population Hoechst High Intensity Objects (%)” value [1] was 0%. For the same compound, the “Population Membrane Permeable-Phenotype (%)” value [1] was 2.97% and 3.94%, the “Population Mitochondria Different-Phenotype (%)” value [1] was 7.92% and 10.24% and the “Population Mitotic Cells (%)” value [1] was 95% and 75.86%. For the same compound, the “Population Normal (%)” value [1] was 100%, the “Population Pyknosed Nuclei (%)” value [1] was 32.09% and 17.26% and the “Population Tubulin-Different-Phenotype (%)” value [1] was 11.88% and 22.83%. For the same compound, the “Total Cell Count” value [1] was 187 and 168, the “Population Apoptotic (%)” value [2] was 15.15% and 23.33% and the “Population Fragmented Nuclei (%)” value [2] was 8.7% and 4.55%. The “Population Healthy Nuclei (%)” value [2] was 70.81% and 81.82%, the “Population Hoechst High Intensity Objects (%)” value [2] was 0% and the “Population Membrane Permeable-Phenotype (%)” value [2] was 15.79% and 10%. The “Population Mitochondria Different-Phenotype (%)” value [2] was 16.67% and 13.89%, the “Population Mitotic Cells (%)” value [2] was 84.85% and 76.67% and the “Population Normal (%)” value [2] was 100%. For the same compound, the “Population Pyknosed Nuclei (%)” value [2] was 20.5% and 13.64%, the “Population Tubulin-Different-Phenotype (%)” value [2] was 33.33% and 51.67% and the “Total Cell Count” value [2] was 161 and 220. For the same compound, the “Population Fragmented Nuclei (%)” value [3] was 11.26% and 5.29%, the “Population Healthy Nuclei (%)” value [3] was 65.37% and 85.29% and the “Population Hoechst High Intensity Objects (%)” value [3] was 0%. The “Population Membrane Permeable-Phenotype (%)” value [3] was 1.99% and 6.21%, the “Population Mitochondria Different-Phenotype (%)” value [3] was 3.31% and 4.83% and the “Population Mitotic Cells (%)” value [3] was 98.15% and 87.5%. The “Population Normal (%)” value [3] was 100%, the “Population Pyknosed Nuclei (%)” value [3] was 23.38% and 9.41% and the “Population Tubulin-Different-Phenotype (%)” value [3] was 12.58% and 11.72%. The “Total Cell Count” value [3] was 231 and 170, the “Population Apoptotic (%)” value [4] was 23.08% and 26.09% and the “Population Fragmented Nuclei (%)” value [4] was 8.06% and 4.98%. The “Population Healthy Nuclei (%)” value [4] was 77.96% and 84.62%, the “Population Hoechst High Intensity Objects (%)” value [4] was 0% and the “Population Membrane Permeable-Phenotype (%)” value [4] was 2.76% and 4.28%. The “Population Mitochondria Different-Phenotype (%)” value [4] was 11.72% and 12.83%, the “Population Mitotic Cells (%)” value [4] was 76.92% and 73.91% and the “Population Normal (%)” value [4] was 100%. The “Population Pyknosed Nuclei (%)” value [4] was 13.98% and 10.41%, the “Population Tubulin-Different-Phenotype (%)” value [4] was 37.24% and 52.41% and the “Total Cell Count” value [4] was 186 and 221. The “Population Apoptotic (%)” value [5] was 11.76% and 6.67%, the “Population Fragmented Nuclei (%)” value [5] was 8.43% and 2.79% and the “Population Healthy Nuclei (%)” value [5] was 85.06% and 88.83%. The “Population Hoechst High Intensity Objects (%)” value [5] was 0%, the “Population Membrane Permeable-Phenotype (%)” value [5] was 1.35% and 4.4% and the “Population Mitochondria Different-Phenotype (%)” value [5] was 11.26% and 5.66%. The “Population Mitotic Cells (%)” value [5] was 88.24% and 93.33%, the “Population Normal (%)” value [5] was 100% and the “Population Pyknosed Nuclei (%)” value [5] was 6.51% and 8.38%. For the same compound, the “Total Cell Count” value [5] was 261 and 179, the “Population Apoptotic (%)” value [6] was 23.08% and 42.86% and the “Population Fragmented Nuclei (%)” value [6] was 11.86% and 6.28%. For the same compound, the “Population Healthy Nuclei (%)” value [6] was 81.44% and 90.58%, the “Population Hoechst High Intensity Objects (%)” value [6] was 0% and the “Population Membrane Permeable-Phenotype (%)” value [6] was 5.06% and 7.92%. The “Population Mitotic Cells (%)” value [6] was 76.92% and 57.14%, the “Population Normal (%)” value [6] was 100% and the “Population Pyknosed Nuclei (%)” value [6] was 6.7% and 3.14%. The “Population Tubulin-Different-Phenotype (%)” value [6] was 18.35% and 54.46% and the “Total Cell Count” value [6] was 194 and 223.
